Measured values as given in ChEMBL document CHEMBL1124241, “Arylformamidines with antinociceptive properties” (1988).

Key:
Type in all cases: functional
Mus musculus [1] = species on record: Mus musculus; assay: Analgesic activity was determined in mouse writhing test
In short: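 Mice received test compound sc; 30 min later 0.2 mL of 0.08 N HCl was given ip. Animals were watched for 15 min for absence of abdominal stretching (writhing). Activity was expressed as ED50 in mg/kg.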

Mus musculus [2] = assay: Analgesic activity was determined in mouse tail flick writhing test by intraperitoneal administration of 0.2 mL of 0.08 N HCl 30 min after the subcutaneous injection of the compound
Mus musculus [3] = assay: Analgesic activity was determined in mouse pinch writhing test by intraperitoneal administration of 0.2 mL of 0.08 N HCl 30 min after the subcutaneous injection of the compound
Rattus norvegicus [4] = assay: Hypotensive activity in the rat as change in blood pressure (mmHg) at 24 hr after of 50 mg/kg oral dose of the compound; Bradycardia
In short: (§1)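 Conscious restrained female Sprague-Dawley rats fitted with chronic indwelling aortic cannulas exteriorized at the nape. Towel restraint kept sympathetic tone high. Blood pressure was recorded directly by transducer and polygraph at 4 and 24 h after oral dosing in carboxymethylcellulose vehicle at 10 mL/kg. A change of ±5 mmHg was taken as not significant.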

Rattus norvegicus [5] = assay: Hypotensive activity in the rat as change in blood pressure (mmHg) at 4 hr after a 50 mg/kg oral dose of the compound; in short: as §1
Rattus norvegicus [6] = assay: Hypotensive activity in the rat as change in blood pressure (mmHg) at 24 hr after of 50 mg/kg oral dose of the compound; in short: as §1
Mus musculus [7] = assay: Analgesic activity was determined in mouse writhing test by intraperitoneal administration of 0.2 mL of 0.08 N HCl 30 min after the subcutaneous injection of the compound(expt.2); details: 0.5 h

Structure (SMILES) | ED50 (Mus musculus [1]; Mus musculus) | BP (Rattus norvegicus [5]) | also measured
C/N=C\Nc1c(C)cc(C)cc1C | 0.11 mg/kg |  | 
C/N=C\Nc1cccc(Cl)c1Cl | 0.8 mg/kg |  | 
Cc1cc(C(O)c2ccc(Cl)cc2)cc(C)c1/N=C/N(C)C (centres undefined) | > 50 mg/kg |  | 
CC(=O)OC(C)c1cc(C)c(/N=C/N(C)C)c(C)c1 (centres undefined) | > 30 mg/kg |  | 
C/N=C\Nc1ccccc1Cl | 35 mg/kg |  | 
Cc1cc(C(C)O)cc(C)c1/N=C/N(C)C (centres undefined) | 40 mg/kg |  | 
CCOC(=O)C(C)c1cc(C)c(/N=C/N(C)C)c(C)c1 (centres undefined) | > 50 mg/kg |  | ED50 (Mus musculus [1]): 8 mg/kg; ED50 (Mus musculus [2]): 18 mg/kg; ED50 (Mus musculus [3]): 22 mg/kg
Cc1cc(C(O)c2ccc(Cl)c(Cl)c2)cc(C)c1/N=C/N(C)C (centres undefined) | > 50 mg/kg |  | 
C/N=C\Nc1c(Cl)cccc1Cl.Cl | 4.4 mg/kg | -21 mmHg | BP (Rattus norvegicus [4]): -13 mmHg
C/N=C\Nc1ccc(Cl)cc1Cl | > 50 mg/kg |  | 
Cc1ccc(/N=C/N(C)C)c(C)c1.Cl | 0.1 mg/kg |  | 
CCOC(=O)C(C)(O)c1cc(C)c(/N=C/N(C)C)c(C)c1 (centres undefined) | > 50 mg/kg |  | 
CCOC(=O)C(C)(OC(C)=O)c1cc(C)c(/N=C/N(C)C)c(C)c1 (centres undefined) | > 50 mg/kg |  | 
C/N=C\Nc1cc(Cl)ccc1Cl.Cl | > 50 mg/kg | 3 mmHg | BP (Rattus norvegicus [6]): 5 mmHg
Cc1cccnc1/N=C/N(C)C.Cl | > 50 mg/kg | 8 mmHg | BP (Rattus norvegicus [6]): 9 mmHg
C/N=C\Nc1ccc(C)cc1C.Cl | 0.02 mg/kg | -10 mmHg | BP (Rattus norvegicus [4]): -19 mmHg
CN(C)/C=N/c1cc(Cl)ccc1Cl.Cl | > 50 mg/kg | -5 mmHg | BP (Rattus norvegicus [6]): -4 mmHg
Cc1cccc(C)c1/N=C/N(C)C.Cl | 0.1 mg/kg | -15 mmHg | BP (Rattus norvegicus [6]): -21 mmHg
CCOC(=O)c1cc(C)c(/N=C/N(C)C)c(C)c1.Cl | > 50 mg/kg |  | 
CN(C)/C=N/c1c(Cl)cccc1Cl.Cl | 3 mg/kg | -24 mmHg | BP (Rattus norvegicus [4]): -4 mmHg
C/N=C\Nc1ccc(Cl)c(Cl)c1.Cl | > 50 mg/kg | 0 mmHg | BP (Rattus norvegicus [6]): -3 mmHg
Cc1cc(C)c(/N=C/N(C)C)c(C)c1.Cl | 0.4 mg/kg | -10 mmHg | ED50 (Mus musculus [7]): 0.37 mg/kg; BP (Rattus norvegicus [6]): 2 mmHg
CN(C)/C=N/c1ccc(Cl)c(Cl)c1.Cl | > 50 mg/kg | 0 mmHg | BP (Rattus norvegicus [6]): 2 mmHg
Clc1cccc(Cl)c1NC1=NCCN1 [CLONIDINE] | 0.02 mg/kg | -29 mmHg | 
